The values that follow come from publication PMC9055346 (RSC Advances, 2020).

Bounds are passed on as bounds.

Experiment [1] concerns the target AChE from electric eel (EeAChE) (Electrophorus electricus, UniProt O42275). Description: In vitro AChE inhibition, modified Ellman's method. In kind it is biochemical. As to conditions: for IC50: EeAChE IC50 ± SEM, mean of three independent experiments; for AChE inhibitory activity (in words): up to 10 mM; for inhibition at 156 µM / inhibition at 312 µM / inhibition at 625 µM / inhibition at 1250 µM / inhibition at 2500 µM / inhibition at 5000 µM / inhibition at 10000 µM: read-out: % of AChE inhibition.

Experiment [2] in a line: Antioxidant assay, ORAC-FL method. As to conditions: compound and Trolox at 8 μM, 37 °C, three independent experiments. Put shortly: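 ORAC-FL in 75 mM phosphate buffer, 200 μL total: test compound, Trolox (both 8 μM) or buffer blank with 150 nM fluorescein solution, kept dark at 37 °C for 30 min. Then 12 mM AAPH solution is added and fluorescence (ex 485/em 535 nm) read every 1 min for 15 min. Net AUC vs blank is expressed as Trolox equivalents (Trolox = 1). Triplicates; three independent experiments, mean ± SEM.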

A short description of experiment [3]: Metal chelation study by UV spectrophotometer. In kind it is physicochemical. As to conditions: UV spectra 200 to 600 nm. Put shortly: (§1)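 UV spectra from 200 to 600 nm at 37 °C. Test compound and metal salt (FeCl3, CuCl2, ZnSO4·H2O or AlCl3·6H2O) are combined at 100 μM each and incubated at 37 °C for 30 min. Compound-alone spectra use water in place of metal. Read-outs are % change in absorbance, (+) for decrease and (−) for increase, plus band shift.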

A short description of experiment [4]: Metal chelation study by UV spectrophotometer. In kind it is physicochemical. The settings on record: UV spectra 200 to 600 nm. Put shortly:
as §1
The source holds these as a separate data set.

Chain of AChE from electric eel (EeAChE) (O42275 24-633): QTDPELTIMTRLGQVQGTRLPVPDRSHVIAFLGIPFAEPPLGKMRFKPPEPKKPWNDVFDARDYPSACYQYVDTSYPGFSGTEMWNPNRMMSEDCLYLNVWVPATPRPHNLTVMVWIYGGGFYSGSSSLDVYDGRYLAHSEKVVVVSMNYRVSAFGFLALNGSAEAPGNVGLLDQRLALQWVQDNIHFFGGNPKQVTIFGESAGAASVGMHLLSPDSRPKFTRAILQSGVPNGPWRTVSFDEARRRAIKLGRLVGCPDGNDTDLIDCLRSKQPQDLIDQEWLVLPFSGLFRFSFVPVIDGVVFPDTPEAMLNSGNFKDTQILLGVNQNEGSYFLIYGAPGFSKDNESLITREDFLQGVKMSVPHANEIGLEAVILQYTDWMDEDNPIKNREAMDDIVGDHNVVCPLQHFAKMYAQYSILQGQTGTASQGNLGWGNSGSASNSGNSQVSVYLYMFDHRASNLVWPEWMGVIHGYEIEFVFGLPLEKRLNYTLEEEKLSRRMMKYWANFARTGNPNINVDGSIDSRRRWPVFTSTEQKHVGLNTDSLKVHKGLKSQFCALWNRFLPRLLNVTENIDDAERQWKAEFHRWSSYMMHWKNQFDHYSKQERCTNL

The IC50 is the concentration needed to halve the response being measured. Lower therefore signals greater potency. For `Cc1ncc(COCc2cn(Cc3ccccc3)nn2)c(CO)c1O` [Compound 5a, 5-(((1-Benzyl-1H-1,2,3-triazol-4-yl)methoxy)methyl)-4-(hydroxymethyl)-2-methylpyridin-3-ol], in experiment [1], the IC50 is over 10000 µM and the “AChE inhibitory activity (in words)” value is “inactive”. The “ORAC index ± SEM” value in experiment [2] was 1.0564 Trolox equivalents.

In turn, `Cc1ccc(Cn2cc(COCc3cnc(C)c(O)c3CO)nn2)cc1` [Compound 5b, 4-(Hydroxymethyl)-2-methyl-5-(((1-(4-methylbenzyl)-1H-1,2,3-triazol-4-yl)methoxy)methyl)pyridin-3-ol] yielded an IC50 in experiment [1] of 3380 µM. In addition, in experiment [2], the “ORAC index ± SEM” value was determined as 1.8428 Trolox equivalents.

What is called inhibition is the change of the read-out against control, counted positive when it falls. In the case of `Cc1cccc(Cn2cc(COCc3cnc(C)c(O)c3CO)nn2)c1` [Compound 5c, 4-(Hydroxymethyl)-2-methyl-5-(((1-(3-methylbenzyl)-1H-1,2,3-triazol-4-yl)methoxy)methyl)pyridin-3-ol], in experiment [1], the IC50 is 1380 µM, the inhibition at 156 µM was 22.5%, the inhibition at 312 µM worked out at 26.9% and the inhibition at 625 µM was 39.1%. In experiment [1], the inhibition at 1250 µM was found to be 53.8%, the inhibition at 2500 µM was 64.1%, the inhibition at 5000 µM amounted to 73.4% and the inhibition at 10000 µM amounted to 81.9%. Besides, in experiment [3], the “chelation of Fe^3+ (in words)” value is recorded as “chelated”. Also, the “chelation of Al^3+ (in words)” value in experiment [4] was “chelated”. The “ORAC index ± SEM” value in experiment [2] is on record as 2.0164 Trolox equivalents.

For `Cc1ccccc1Cn1cc(COCc2cnc(C)c(O)c2CO)nn1` [Compound 5d, 4-(Hydroxymethyl)-2-methyl-5-(((1-(2-methylbenzyl)-1H-1,2,3-triazol-4-yl)methoxy)methyl)pyridin-3-ol], in experiment [1], half-maximal inhibition (IC50) was put at 907 µM, the inhibition at 156 µM is 33.5%, the inhibition at 312 µM turned out to be 36.4% and the inhibition at 625 µM is 51.1%. Besides, in experiment [1], the inhibition at 1250 µM was 58.6%, the inhibition at 2500 µM amounted to 69.6%, the inhibition at 5000 µM stood at 81.3% and the inhibition at 10000 µM amounted to 86%. In addition, in experiment [2], the “ORAC index ± SEM” value is 1.9723 Trolox equivalents.

For `COc1cccc(Cn2cc(COCc3cnc(C)c(O)c3CO)nn2)c1` [Compound 5e, 4-(Hydroxymethyl)-5-(((1-(3-methoxybenzyl)-1H-1,2,3-triazol-4-yl)methoxy)methyl)-2-methylpyridin-3-ol], the IC50 in experiment [1] came out at 4570 µM. For the same molecule, the “ORAC index ± SEM” value in experiment [2] was found to be 1.8862 Trolox equivalents.

In experiment [1], `COc1cc(Cn2cc(COCc3cnc(C)c(O)c3CO)nn2)cc(OC)c1` [Compound 5f, 5-(((1-(3,5-Dimethoxybenzyl)-1H-1,2,3-triazol-4-yl)methoxy)methyl)-4-(hydroxymethyl)-2-methylpyridin-3-ol] displayed an IC50 of 2650 µM. Besides, in experiment [2], the “ORAC index ± SEM” value stood at 2.3425 Trolox equivalents.

In experiment [1], `Cc1ncc(COCc2cn(Cc3ccc(F)cc3)nn2)c(CO)c1O` [Compound 5g, 5-(((1-(4-Fluorobenzyl)-1H-1,2,3-triazol-4-yl)methoxy)methyl)-4-(hydroxymethyl)-2-methylpyridin-3-ol] returned an IC50 of 6470 µM. In addition, the “ORAC index ± SEM” value in experiment [2] turned out to be 1.4489 Trolox equivalents.

As for `Cc1ncc(COCc2cn(Cc3cccc(F)c3)nn2)c(CO)c1O` [Compound 5h, 5-(((1-(3-Fluorobenzyl)-1H-1,2,3-triazol-4-yl)methoxy)methyl)-4-(hydroxymethyl)-2-methylpyridin-3-ol], in experiment [1], the concentration for half-maximal inhibition (IC50) worked out at 1540 µM, the inhibition at 156 µM was 19%, the inhibition at 312 µM amounted to 25.5% and the inhibition at 625 µM amounted to 35.1%. Further, in experiment [1], the inhibition at 1250 µM turned out to be 56.4%, the inhibition at 2500 µM came to 60.5%, the inhibition at 5000 µM stood at 66.6% and the inhibition at 10000 µM is 69%. For the same molecule, the “ORAC index ± SEM” value in experiment [2] came to 2.1015 Trolox equivalents.

For `Cc1ncc(COCc2cn(Cc3ccc(Cl)cc3)nn2)c(CO)c1O` [Compound 5j, 5-(((1-(4-Chlorobenzyl)-1H-1,2,3-triazol-4-yl)methoxy)methyl)-4-(hydroxymethyl)-2-methylpyridin-3-ol], in experiment [1], the IC50 is 2720 µM. Besides, in experiment [2], the “ORAC index ± SEM” value came to 1.9697 Trolox equivalents.

Take `Cc1ncc(COCc2cn(Cc3cccc(Cl)c3)nn2)c(CO)c1O` [Compound 5k, 5-(((1-(3-Chlorobenzyl)-1H-1,2,3-triazol-4-yl)methoxy)methyl)-4-(hydroxymethyl)-2-methylpyridin-3-ol]: in experiment [1], the IC50 was 2710 µM. Besides, in experiment [2], the “ORAC index ± SEM” value was 0.8358 Trolox equivalents.

The molecule `Cc1ncc(COCc2cn(Cc3ccc(Cl)c(Cl)c3)nn2)c(CO)c1O` [Compound 5l, 5-(((1-(3,4-Dichlorobenzyl)-1H-1,2,3-triazol-4-yl)methoxy)methyl)-4-(hydroxymethyl)-2-methylpyridin-3-ol] yielded an IC50 in experiment [1] of 3380 µM. For the same molecule, the “ORAC index ± SEM” value in experiment [2] amounted to 1.9421 Trolox equivalents.

With `Cc1ncc(COCc2cn(Cc3ccc(Br)cc3)nn2)c(CO)c1O` [Compound 5m, 5-(((1-(4-Bromobenzyl)-1H-1,2,3-triazol-4-yl)methoxy)methyl)-4-(hydroxymethyl)-2-methylpyridin-3-ol], in experiment [1], the half-maximal inhibitory concentration (IC50) worked out at 3140 µM. Further, the “ORAC index ± SEM” value in experiment [2] worked out at 1.215 Trolox equivalents.

Consider `Cc1ncc(COCc2cn(Cc3cccc(Br)c3)nn2)c(CO)c1O` [Compound 5n, 5-(((1-(3-Bromobenzyl)-1H-1,2,3-triazol-4-yl)methoxy)methyl)-4-(hydroxymethyl)-2-methylpyridin-3-ol], for which, in experiment [1], the IC50 worked out at 1080 µM, the inhibition at 156 µM turned out to be 14.7%, the inhibition at 312 µM worked out at 25.8% and the inhibition at 625 µM turned out to be 42%. In addition, in experiment [1], the inhibition at 1250 µM is 57.4%, the inhibition at 2500 µM turned out to be 70.2%, the inhibition at 5000 µM amounted to 75.9% and the inhibition at 10000 µM came out at 86.3%. In addition, the “ORAC index ± SEM” value in experiment [2] was 2.2079 Trolox equivalents.

`Cc1ncc(COCc2cn(Cc3ccc(C(F)(F)F)cc3)nn2)c(CO)c1O` [Compound 5o, 4-(Hydroxymethyl)-2-methyl-5-(((1-(4-(trifluoromethyl)benzyl)-1H-1,2,3-triazol-4-yl)methoxy)methyl)pyridin-3-ol]: the IC50 in experiment [1] stood at 6520 µM. For the same molecule, in experiment [2], the “ORAC index ± SEM” value turned out to be 2.0758 Trolox equivalents.

Molecule `Cc1ncc(COCc2cn(Cc3cccc(C(F)(F)F)c3)nn2)c(CO)c1O` [Compound 5p, 4-(Hydroxymethyl)-2-methyl-5-(((1-(3-(trifluoromethyl)benzyl)-1H-1,2,3-triazol-4-yl)methoxy)methyl)pyridin-3-ol] yielded an IC50 in experiment [1] of 3650 µM. The “ORAC index ± SEM” value in experiment [2] is 0.8718 Trolox equivalents.

On to `Cc1ncc(COCc2cn(Cc3ccccc3C(F)(F)F)nn2)c(CO)c1O` [Compound 5q, 4-(Hydroxymethyl)-2-methyl-5-(((1-(2-(trifluoromethyl)benzyl)-1H-1,2,3-triazol-4-yl)methoxy)methyl)pyridin-3-ol], for which, in experiment [1], the midpoint of inhibition, the IC50, lay at 1130 µM; the inhibition at 156 µM stood at 22.5%; the inhibition at 312 µM came to 26.9%; the inhibition at 625 µM came to 39.1%. For the same molecule, in experiment [1], the inhibition at 1250 µM came to 53.8%, the inhibition at 2500 µM was found to be 64.1%, the inhibition at 5000 µM came to 73.4% and the inhibition at 10000 µM stood at 81.9%. Further, the “chelation of Fe^3+ (in words)” value in experiment [3] is listed as “chelated”. The “chelation of Al^3+ (in words)” value in experiment [4] is “chelated”. Further, in experiment [2], the “ORAC index ± SEM” value came out at 0.7168 Trolox equivalents.

Consider `Cc1ncc(CO)c(CO)c1O` [Pyridoxine, reference compound], for which the “AChE inhibitory activity (in words)” value in experiment [1] is “not an AChE inhibitor”; in experiment [1] (listed as pyridoxine), “inactive”. The “ORAC index ± SEM” value in experiment [2] is on record as 0.5249 Trolox equivalents.

In the case of `Cc1c(C)c2c(c(C)c1O)CCC(C)(C(=O)O)O2` (stereo not shown) [Trolox, reference compound], the “ORAC index ± SEM” value in experiment [2] amounted to 1 Trolox equivalents.
